From ChEMBL document CHEMBL1138050, “Furan-2-ylmethylene thiazolidinediones as novel, potent, and selective inhibitors of phosphoinositide 3-kinase gamma” (J Med Chem, 2006)
Activity calls are given as the source filed them. The calls are words filed in the database; no cut-off is given here.

Tests used:
[1] = biological target: Dual specificity mitogen-activated protein kinase kinase 4 (Mus musculus) (UniProt P47809); assay: Residual activity at mouse MKK4 at 10 uM in presence of 10 uM ATP relative to control
Summary of the method: (§1)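 Single-concentration counter-screen across a panel of 80 Ser/Thr and Tyr protein kinases. Compound was tested at 10 µM with ATP at 10 µM. Activity remaining in each kinase is expressed relative to control.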

[2] = biological target: Dual specificity mitogen-activated protein kinase kinase 7 (Homo sapiens) (UniProt O14733); assay: Residual activity at human MKK7-beta at 10 uM in presence of 10 uM ATP relative to control; summary of the method: as §1
[3] = biological target: Ribosomal protein S6 kinase beta-1 (Homo sapiens) (UniProt P23443); assay: Residual activity at human p70S6K at 10 uM in presence of 10 uM ATP relative to control; summary of the method: as §1
[4] = biological target: Platelet-derived growth factor receptor alpha (Homo sapiens) (UniProt P16234); assay: Residual activity at human PDGFRalpha at 10 uM in presence of 10 uM ATP relative to control; summary of the method: as §1
[5] = biological target: Protein kinase C gamma type (Homo sapiens) (UniProt P05129); assay: Residual activity at human PKCgamma at 10 uM in presence of 10 uM ATP relative to control; summary of the method: as §1
[6] = biological target: Protein kinase C epsilon type (Homo sapiens) (UniProt Q02156); assay: Residual activity at human PKCepsilon at 10 uM in presence of 10 uM ATP relative to control; summary of the method: as §1
[7] = biological target: Protein kinase C eta type (Homo sapiens) (UniProt P24723); assay: Residual activity at human PKCeta at 10 uM in presence of 10 uM ATP relative to control; summary of the method: as §1
[8] = biological target: Serine/threonine-protein kinase Chk2 (Homo sapiens) (UniProt O96017); assay: Residual activity at human Chk2 at 10 uM in presence of 10 uM ATP relative to control
Summary of the method: (§2)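 Panel of Ser/Thr and Tyr protein kinases, each tested with 10 µM compound in the presence of 10 µM ATP; activity expressed relative to control.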

[9] = biological target: RAF proto-oncogene serine/threonine-protein kinase (Homo sapiens) (UniProt P04049); assay: Residual activity at human c-RAF at 10 uM in presence of 10 uM ATP relative to control; summary of the method: as §1
Chain of RAF proto-oncogene serine/threonine-protein kinase (Homo sapiens) (P04049 whole entry): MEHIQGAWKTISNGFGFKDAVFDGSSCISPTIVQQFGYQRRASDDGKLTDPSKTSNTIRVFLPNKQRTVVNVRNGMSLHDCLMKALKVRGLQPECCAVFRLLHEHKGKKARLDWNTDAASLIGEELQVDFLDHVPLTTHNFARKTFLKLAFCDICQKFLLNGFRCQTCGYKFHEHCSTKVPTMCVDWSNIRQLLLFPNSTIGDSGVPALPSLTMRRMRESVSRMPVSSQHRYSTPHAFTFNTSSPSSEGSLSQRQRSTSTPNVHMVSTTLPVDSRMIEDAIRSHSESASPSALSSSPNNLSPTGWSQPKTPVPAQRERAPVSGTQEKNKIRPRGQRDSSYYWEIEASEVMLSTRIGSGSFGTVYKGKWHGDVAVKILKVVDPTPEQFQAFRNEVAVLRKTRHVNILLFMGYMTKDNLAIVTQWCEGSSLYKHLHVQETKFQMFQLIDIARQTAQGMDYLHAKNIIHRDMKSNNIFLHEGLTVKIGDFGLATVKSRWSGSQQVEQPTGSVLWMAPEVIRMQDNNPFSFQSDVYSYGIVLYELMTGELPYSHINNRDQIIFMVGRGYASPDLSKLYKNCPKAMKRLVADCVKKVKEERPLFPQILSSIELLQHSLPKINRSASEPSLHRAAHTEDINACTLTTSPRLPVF

[10] = biological target: Tyrosine-protein kinase Fes/Fps (Homo sapiens) (UniProt P07332); assay: Residual activity at human Fes at 10 uM in presence of 10 uM ATP relative to control; summary of the method: as §2
[11] = biological target: Insulin-like growth factor 1 receptor (Homo sapiens) (UniProt P08069); assay: Residual activity at human IGF1R at 10 uM in presence of 10 uM ATP relative to control; summary of the method: as §2
[12] = biological target: Inhibitor of nuclear factor kappa-B kinase subunit alpha (Homo sapiens) (UniProt O15111); assay: Residual activity at human IKKalpha at 10 uM in presence of 10 uM ATP relative to control; summary of the method: as §2
Chain of Inhibitor of nuclear factor kappa-B kinase subunit alpha (Homo sapiens) (O15111 whole entry): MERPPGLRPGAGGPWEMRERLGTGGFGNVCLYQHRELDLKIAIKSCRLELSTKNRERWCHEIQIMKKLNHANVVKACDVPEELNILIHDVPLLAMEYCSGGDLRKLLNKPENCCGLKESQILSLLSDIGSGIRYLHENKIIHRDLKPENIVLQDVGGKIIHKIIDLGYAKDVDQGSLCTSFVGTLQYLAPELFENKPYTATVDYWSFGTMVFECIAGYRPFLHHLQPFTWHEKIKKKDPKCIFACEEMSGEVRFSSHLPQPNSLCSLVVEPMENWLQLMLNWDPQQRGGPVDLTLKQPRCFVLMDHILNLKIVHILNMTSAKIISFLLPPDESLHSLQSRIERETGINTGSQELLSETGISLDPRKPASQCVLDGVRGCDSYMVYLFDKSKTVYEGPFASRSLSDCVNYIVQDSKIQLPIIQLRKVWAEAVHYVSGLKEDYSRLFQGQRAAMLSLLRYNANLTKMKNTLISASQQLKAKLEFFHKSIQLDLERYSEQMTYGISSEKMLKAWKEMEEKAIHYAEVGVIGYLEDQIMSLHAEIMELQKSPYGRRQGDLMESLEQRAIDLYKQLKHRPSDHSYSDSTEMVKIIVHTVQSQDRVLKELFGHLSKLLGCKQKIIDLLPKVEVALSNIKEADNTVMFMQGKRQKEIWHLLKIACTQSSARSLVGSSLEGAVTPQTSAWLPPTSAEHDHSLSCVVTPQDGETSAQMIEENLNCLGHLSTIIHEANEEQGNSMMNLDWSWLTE

[13] = biological target: Mitogen-activated protein kinase 1 (Homo sapiens) (UniProt P28482); assay: Residual activity at human MAPK1 at 10 uM in presence of 10 uM ATP relative to control; summary of the method: as §1
Chain of Mitogen-activated protein kinase 1 (Homo sapiens) (P28482 whole entry): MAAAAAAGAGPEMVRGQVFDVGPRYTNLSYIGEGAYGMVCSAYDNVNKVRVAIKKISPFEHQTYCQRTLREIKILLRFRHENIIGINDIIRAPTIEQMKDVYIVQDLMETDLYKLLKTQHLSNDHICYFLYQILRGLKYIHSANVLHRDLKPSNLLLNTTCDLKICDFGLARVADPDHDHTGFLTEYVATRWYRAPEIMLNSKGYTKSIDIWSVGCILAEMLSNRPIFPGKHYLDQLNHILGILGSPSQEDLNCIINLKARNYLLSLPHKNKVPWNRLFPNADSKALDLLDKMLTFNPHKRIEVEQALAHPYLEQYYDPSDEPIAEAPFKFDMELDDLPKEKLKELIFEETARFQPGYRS

[14] = biological target: MAP kinase-activated protein kinase 2 (Homo sapiens) (UniProt P49137); assay: Residual activity at human MAPKAPK2 at 10 uM in presence of 10 uM ATP relative to control; summary of the method: as §1
Chain of MAP kinase-activated protein kinase 2 (Homo sapiens) (P49137 whole entry, looked up): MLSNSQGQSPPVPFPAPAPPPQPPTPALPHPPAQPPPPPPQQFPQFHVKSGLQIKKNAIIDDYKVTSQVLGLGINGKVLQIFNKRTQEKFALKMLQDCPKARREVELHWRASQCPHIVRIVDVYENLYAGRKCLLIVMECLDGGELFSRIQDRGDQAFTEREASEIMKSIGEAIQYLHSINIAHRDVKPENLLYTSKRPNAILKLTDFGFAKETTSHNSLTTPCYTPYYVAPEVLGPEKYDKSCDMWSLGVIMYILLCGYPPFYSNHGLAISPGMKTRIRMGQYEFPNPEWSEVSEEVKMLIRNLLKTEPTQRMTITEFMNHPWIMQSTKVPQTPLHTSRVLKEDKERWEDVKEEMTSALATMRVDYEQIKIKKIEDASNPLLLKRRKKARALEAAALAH

[15] = biological target: Serine/threonine-protein kinase N2 (Homo sapiens) (UniProt Q16513); assay: Residual activity at human PRK2 at 10 uM in presence of 10 uM ATP relative to control; summary of the method: as §1
Chain of Serine/threonine-protein kinase N2 (Homo sapiens) (Q16513 whole entry, looked up): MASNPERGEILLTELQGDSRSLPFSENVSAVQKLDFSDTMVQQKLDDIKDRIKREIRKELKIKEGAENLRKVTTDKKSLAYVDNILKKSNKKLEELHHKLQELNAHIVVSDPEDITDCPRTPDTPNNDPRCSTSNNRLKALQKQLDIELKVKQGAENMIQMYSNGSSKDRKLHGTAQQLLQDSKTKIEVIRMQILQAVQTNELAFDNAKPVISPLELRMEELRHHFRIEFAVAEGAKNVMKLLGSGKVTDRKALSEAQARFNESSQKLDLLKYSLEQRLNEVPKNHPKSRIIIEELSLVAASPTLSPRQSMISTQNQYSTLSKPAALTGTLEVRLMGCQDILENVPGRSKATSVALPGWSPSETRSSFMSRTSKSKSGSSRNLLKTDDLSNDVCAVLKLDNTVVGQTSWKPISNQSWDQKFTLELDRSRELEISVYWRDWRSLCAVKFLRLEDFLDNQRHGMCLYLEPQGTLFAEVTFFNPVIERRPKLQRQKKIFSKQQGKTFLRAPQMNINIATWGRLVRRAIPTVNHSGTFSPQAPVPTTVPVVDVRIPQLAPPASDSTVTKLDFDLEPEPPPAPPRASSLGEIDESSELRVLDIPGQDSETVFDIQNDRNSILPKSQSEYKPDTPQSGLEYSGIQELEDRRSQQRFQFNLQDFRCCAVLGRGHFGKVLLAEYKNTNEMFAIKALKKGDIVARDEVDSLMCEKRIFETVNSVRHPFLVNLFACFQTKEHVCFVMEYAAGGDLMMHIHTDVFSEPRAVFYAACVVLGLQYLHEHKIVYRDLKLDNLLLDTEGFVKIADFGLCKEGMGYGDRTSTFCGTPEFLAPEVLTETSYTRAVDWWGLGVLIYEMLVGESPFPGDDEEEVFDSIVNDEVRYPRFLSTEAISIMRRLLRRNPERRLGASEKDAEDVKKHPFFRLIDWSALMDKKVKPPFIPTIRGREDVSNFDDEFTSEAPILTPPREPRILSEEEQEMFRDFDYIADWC

[16] = biological target: Rho-associated protein kinase 2 (Homo sapiens) (UniProt O75116); assay: Residual activity at human ROCK2 at 10 uM in presence of 10 uM ATP relative to control; summary of the method: as §1
[17] = biological target: Ribosomal protein S6 kinase alpha-3 (Homo sapiens) (UniProt P51812); assay: Residual activity at human Rsk3 at 10 uM in presence of 10 uM ATP relative to control; summary of the method: as §1
[18] = biological target: Mitogen-activated protein kinase 11 (Homo sapiens) (UniProt Q15759); assay: Residual activity at human SAPK2b at 10 uM in presence of 10 uM ATP relative to control; summary of the method: as §1
[19] = biological target: Serine/threonine-protein kinase Sgk1 (Homo sapiens) (UniProt O00141); assay: Residual activity at human SGK at 10 uM in presence of 10 uM ATP relative to control; summary of the method: as §1
Chain of Serine/threonine-protein kinase Sgk1 (Homo sapiens) (O00141 whole entry): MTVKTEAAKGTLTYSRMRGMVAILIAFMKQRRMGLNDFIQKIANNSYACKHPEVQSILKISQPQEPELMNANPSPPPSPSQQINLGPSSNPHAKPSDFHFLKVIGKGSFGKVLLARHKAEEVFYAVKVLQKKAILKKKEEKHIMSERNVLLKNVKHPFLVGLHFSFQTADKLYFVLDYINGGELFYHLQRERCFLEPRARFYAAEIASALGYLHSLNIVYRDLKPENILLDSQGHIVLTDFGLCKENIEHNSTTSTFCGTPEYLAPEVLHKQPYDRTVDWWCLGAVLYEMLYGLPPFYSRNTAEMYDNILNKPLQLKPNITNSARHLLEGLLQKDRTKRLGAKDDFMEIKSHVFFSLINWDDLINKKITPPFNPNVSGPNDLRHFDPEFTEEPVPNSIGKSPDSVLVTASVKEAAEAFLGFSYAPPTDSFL

[20] = biological target: Tyrosine-protein kinase Yes (Homo sapiens) (UniProt P07947); assay: Inhibition of human Yes at 10 uM in presence of 10 uM ATP relative to control; design: scale not given: the % may be the effect or the level left; summary of the method: as §2
[21] = biological target: Tyrosine-protein kinase ZAP-70 (Homo sapiens) (UniProt P43403); assay: Residual activity at human ZAP70 at 10 uM in presence of 10 uM ATP relative to control; summary of the method: as §1
Chain of Tyrosine-protein kinase ZAP-70 (Homo sapiens) (P43403 whole entry): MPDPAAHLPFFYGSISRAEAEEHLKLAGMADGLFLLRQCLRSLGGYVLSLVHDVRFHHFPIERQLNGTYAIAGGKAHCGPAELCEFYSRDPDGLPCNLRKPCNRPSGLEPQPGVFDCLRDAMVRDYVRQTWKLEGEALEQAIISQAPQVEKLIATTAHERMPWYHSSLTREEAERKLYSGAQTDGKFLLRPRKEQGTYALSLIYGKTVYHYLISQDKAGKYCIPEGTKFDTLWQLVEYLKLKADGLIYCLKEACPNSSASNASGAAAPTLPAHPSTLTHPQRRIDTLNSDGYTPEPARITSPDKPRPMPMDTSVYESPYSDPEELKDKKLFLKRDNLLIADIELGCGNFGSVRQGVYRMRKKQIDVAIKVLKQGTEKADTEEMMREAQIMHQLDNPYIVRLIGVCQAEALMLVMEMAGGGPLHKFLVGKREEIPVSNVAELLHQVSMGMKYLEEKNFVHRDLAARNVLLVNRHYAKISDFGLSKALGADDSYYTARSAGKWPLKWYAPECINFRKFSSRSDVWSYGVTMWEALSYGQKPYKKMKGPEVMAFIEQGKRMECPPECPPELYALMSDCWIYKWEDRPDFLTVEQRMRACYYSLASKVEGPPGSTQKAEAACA

[22] = biological target: Dual specificity mitogen-activated protein kinase kinase 7 (Homo sapiens, UniProt O14733); assay: Inhibition of human MKK7beta
Mast cell = assay: Inhibition of SCF-induced PKB/Akt phosphorylation in mouse mast cells at 10 uM; type: functional, cell-based
Summary of the method: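 Bone marrow mast cells from 4- to 8-week-old wild-type mice, derived ≥4 weeks in 20 ng/mL SCF plus 20 ng/mL IL-3 and confirmed c-kit+ by FACS. Cells at 2.5 × 10^6/mL starved 24 h without SCF/IL-3, preincubated 20 min with compound or 1% DMSO, stimulated 15 min at 37 °C with 20 ng/mL SCF. Fixed in 1.5% paraformaldehyde, permeabilized with 0.2% Triton X-100, phospho-Ser-473 Akt read by FACS.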

[23] = Dissociation constant, pKa of the compound; type: physicochemical
Summary of the method: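 UV-metric titration under argon at 25 ± 0.5 °C. 10 mM DMSO stock diluted into 0.15 M KCl containing 60, 50, 40 or 30 wt% MeOH, with 0.25 mM KH2PO4. Brought to pH 11.0 with 0.5 M KOH, then titrated with 0.5 M HCl to pH 4, at most 0.15 pH unit per step. UV 200-500 nm recorded after each addition; Yasuda-Shedlovsky extrapolation to zero cosolvent.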

[24] = Half life in rat at 10 mg/kg, po; type: ADME, organism-based; design: dose 10 mg/kg, route oral; settings: in vivo
Summary of the method: (§3)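 Rats given a single 10 mg/kg dose, intravenously or orally. The compound was given as its potassium salt, prepared with KOH in THF/water, for the in vivo work.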

[25] = Metabolism in rat microsome after 1 hr; type: ADME; settings: microsomes, read-out: Activity
[26] = AUC in rat at 10 mg/kg, po; type: ADME, organism-based; design: dose 10 mg/kg, route oral; settings: plasma; summary of the method: as §3
[27] = biological target: CDK3/cyclin E (Homo sapiens) (UniProt P24864+O96020+Q00526); assay: Residual activity at human CDK3/CyclinE at 10 uM in presence of 10 uM ATP relative to control; type: protein-complex assay; summary of the method: as §2
[28] = biological target: Tyrosine-protein kinase ABL2 (Mus musculus) (UniProt Q4JIM5); assay: Residual activity at mouse Arg at 10 uM in presence of 10 uM ATP relative to control; summary of the method: as §1
[29] = biological target: Cytoplasmic tyrosine-protein kinase BMX (Homo sapiens) (UniProt P51813); assay: Residual activity at human Bmx at 10 uM in presence of 10 uM ATP relative to control; summary of the method: as §2
Chain of Cytoplasmic tyrosine-protein kinase BMX (Homo sapiens) (P51813 whole entry): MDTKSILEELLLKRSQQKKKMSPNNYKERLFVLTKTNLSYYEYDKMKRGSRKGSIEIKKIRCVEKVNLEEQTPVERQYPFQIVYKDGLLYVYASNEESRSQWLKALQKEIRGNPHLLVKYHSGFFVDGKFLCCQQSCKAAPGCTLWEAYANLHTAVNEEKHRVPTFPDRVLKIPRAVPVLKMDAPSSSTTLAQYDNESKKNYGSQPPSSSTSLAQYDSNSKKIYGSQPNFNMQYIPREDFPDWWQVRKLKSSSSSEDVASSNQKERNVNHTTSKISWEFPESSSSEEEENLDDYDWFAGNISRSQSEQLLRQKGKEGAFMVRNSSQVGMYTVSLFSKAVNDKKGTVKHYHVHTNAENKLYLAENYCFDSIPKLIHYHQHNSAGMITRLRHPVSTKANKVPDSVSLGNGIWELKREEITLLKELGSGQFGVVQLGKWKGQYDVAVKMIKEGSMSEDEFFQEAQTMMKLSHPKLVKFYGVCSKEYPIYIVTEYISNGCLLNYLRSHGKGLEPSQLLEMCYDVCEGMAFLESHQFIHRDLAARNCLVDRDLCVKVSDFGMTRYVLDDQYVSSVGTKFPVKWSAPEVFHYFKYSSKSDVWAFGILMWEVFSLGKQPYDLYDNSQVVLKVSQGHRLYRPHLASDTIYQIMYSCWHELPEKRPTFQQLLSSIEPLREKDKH

Question: Which Activity [1] does the source give for `O=C1NC(=O)/C(=C/c2ccc(-c3ccc(F)cc3O)o2)S1` here?
Answer: 85%

Question: And the Activity [2]?
Answer: 2%

Question: And the Activity [3]?
Answer: 190%

Question: What about the Activity [4] of the same compound?
Answer: 85%

Question: And the Activity [5]?
Answer: 107%

Question: What about the Activity [6] of the same compound?
Answer: 93%

Question: And the Activity [7]?
Answer: 91%

Question: And the Activity [8]?
Answer: 82%

Question: What about the Activity [9] of the same compound?
Answer: 99%

Question: What about the Activity [10] of the same compound?
Answer: 90%

Question: And the Activity [11]?
Answer: 96%

Question: What about the Activity [12] of the same compound?
Answer: 82%

Question: What about the Activity [13] of the same compound?
Answer: 103%

Question: What about the Activity [14] of the same compound?
Answer: 117%

Question: What about the Activity [15] of the same compound?
Answer: 95%

Question: What about the Activity [16] of the same compound?
Answer: 90%

Question: And the Activity [17]?
Answer: 73%

Question: What about the Activity [18] of the same compound?
Answer: 89%

Question: And the Activity [19]?
Answer: 98%

Question: And the Activity [20]?
Answer: 99%

Question: And the Activity [21]?
Answer: 159%

Question: And the IC50 [22]?
Answer: > 10 µM

Question: What about the Activity (Mast cell) of the same compound?
Answer: inactive

Question: And the pKa [23]?
Answer: 8.4

Question: What about the half-life [24] of the same compound?
Answer: 1 h

Question: And the metabolised at 1 h [25]?
Answer: 16%

Question: And the AUC [26]?
Answer: 847 ng·h/mL

Question: And the Activity [27]?
Answer: 117%

Question: What about the Activity [28] of the same compound?
Answer: 85%

Question: And the Activity [29]?
Answer: 102%
